Assay results: ChEMBL document CHEMBL1146358, “ANN-QSAR model for selection of anticancer leads from structurally heterogeneous series of compounds” (Eur J Med Chem, 2007)
≈ marks a conversion by molar mass, not a printed value.

What was measured:
Assay type in all cases: functional, cell-based
[1] = Growth inhibition of mouse L1210/0 cells
In short: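 Cells grown with test compound for 48 h at 37 C in humidified CO2-controlled atmosphere; cells counted by Coulter counter at end of incubation; IC50 = concentration reducing number of living cells by 50%.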

[2] = Growth inhibition of human CEM/0 cells; conditions: CCRF-CEM
In short: (§1)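 Cells grown with test compound for 72 h at 37 C in humidified CO2-controlled atmosphere; cells counted by Coulter counter at end of incubation; IC50 = concentration reducing number of living cells by 50%.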

[3] = Growth inhibition of human Molt4/C8 cells; conditions: MOLT-4; in short: as §1

SMILES | IC50 [1] [mg/L] | IC50 [2] [mg/L] | IC50 [3] [mg/L]
O=c1[nH]c(=O)n(C2CCCC2)cc1F | 35.1 (≈ 177 µM) | 66 (≈ 333 µM) | 78.1 (≈ 394 µM)
O=c1[nH]c(=O)n(C2CCCC2)cc1Cl | 103 (≈ 480 µM) | 82 (≈ 382 µM) | 81.3 (≈ 379 µM)
Cc1cn(C2CCCC2)c(=O)[nH]c1=O | 85.2 (≈ 439 µM) | 138 (≈ 710 µM) | 98.8 (≈ 509 µM)
O=c1ccn(C2CCCC2)c(=O)[nH]1 | 66.3 (≈ 368 µM) | 80 (≈ 444 µM) | 108 (≈ 599 µM)
O=c1[nH]c(=O)n(C2CCCC2)cc1I | 98.8 (≈ 323 µM) | 60.9 (≈ 199 µM) | 53.2 (≈ 174 µM)
O=c1[nH]c(=O)n(C2CCCC2)cc1Br | 50.3 (≈ 194 µM) | 37.1 (≈ 143 µM) | 97.2 (≈ 375 µM)
